Screens as filed in PubChem.
Shown are actives, neighbours in structure and some others; about 0.72% of the full set was active somewhere.
bIAP inhibitor: intestinal alkaline phosphatase (bovine) inhibition | purified bovine IAP, CDP-star luminescence, 30 min | 190,000 tested, under 10 active | inhibition, % at 20 µM | AID 1019;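 active = over 50% inhibition of intestinal alkaline phosphatase at 20 µM in the single-dose screen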
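System: purified bovine intestinal alkaline phosphatase (IAP) enzyme; Input: IAP diluted 1/65,000,000 in the well; Measured by: CDP-star luminescence signal; Compound dosing: 20 µM single dose; Incubation: 30 min reaction at room temperature.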
hIAP block: blocks human intestinal alkaline phosphatase. P09923. purified IAP, CDP-Star luminescence, 30 min. inhibition, % at 10 µM. hit rate 0.12% among 330,000. AID 2544;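 active = inhibition reaching a set limit with compound at 10 µM in the primary screen, cut at about 35% in these data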;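 also: plate controls were DMSO wells with enzyme for no effect and no-enzyme buffer wells for full effect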
Target sequence (P09923 whole entry, looked up): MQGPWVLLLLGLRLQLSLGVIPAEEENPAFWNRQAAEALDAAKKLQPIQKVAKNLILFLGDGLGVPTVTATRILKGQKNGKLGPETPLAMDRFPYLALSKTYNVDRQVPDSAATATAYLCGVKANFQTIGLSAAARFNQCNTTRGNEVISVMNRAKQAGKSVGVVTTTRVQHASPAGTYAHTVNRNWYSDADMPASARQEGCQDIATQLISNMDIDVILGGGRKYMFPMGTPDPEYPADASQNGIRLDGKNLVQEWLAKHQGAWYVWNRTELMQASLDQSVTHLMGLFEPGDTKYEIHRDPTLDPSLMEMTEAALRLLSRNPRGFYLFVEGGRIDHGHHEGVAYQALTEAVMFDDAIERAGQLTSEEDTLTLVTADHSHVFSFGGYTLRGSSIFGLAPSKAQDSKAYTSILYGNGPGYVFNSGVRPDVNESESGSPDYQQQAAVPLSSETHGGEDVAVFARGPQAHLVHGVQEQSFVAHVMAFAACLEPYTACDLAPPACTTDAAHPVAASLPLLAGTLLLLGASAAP
mIAP act: increases mouse intestinal alkaline phosphatase activity; muIAP, CDP-Star luminescence, 30 min; active compounds read high; 1 = vehicle-only enzyme signal, 0 = enzyme-free wells; activation factor at 10 µM; hit rate 0.24% among 330,000;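 active = activation factor of at least 2 at 20 µM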
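Assay system: mouse IAP enzyme / Compound: DMSO-dissolved test compounds / Timing: 30 min, room temperature / Measured by: luminescence from enzymatic CDP-Star hydrolysis / Control set: DMSO-only wells, enzyme-free buffer wells as negative control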
bIAP act: intestinal alkaline phosphatase (bovine) activation | purified bovine IAP, CDP-star luminescence, 30 min; active compounds read high; fold of DMSO-control signal, blank-subtracted | AID 1016 | hit rate 0.17% among 200,000 | activation factor at 20 µM;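 active = activation factor of 2 or more at 20 µM, a signal rise over negative controls twice the positive control's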
mIAP inh: mouse IAP inhibition; purified mouse IAP, CDP-Star luminescence, 30 min; inhibition, % at 10 µM; hit rate 0.2% among 330,000;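 active = inhibition of at least 40% at 10 µM in the primary screen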;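 also: plate controls were DMSO with enzyme for no effect and no enzyme wells for full effect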
hIAP activ: increases human intestinal alkaline phosphatase activity. P09923. purified human IAP, CDP-Star luminescence, 30 min; active compounds read high; 1 = vehicle-only enzyme, 0 = enzyme-free background. activation factor at 10 µM. hit rate 0.16% among 330,000;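 active = activation factor of the enzyme at least 2-fold when tested at 20 µM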
hIAP act confirm: human IAP activation confirmation; shares compounds with hIAP activ; purified IAP, CDP-Star luminescence, 30 min; active compounds read low; activation (%Activity, negative = activation), % at 8.3 µM; hit rate 10% among 880; AID 434926;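 active = at least twofold enzyme activation in any of six single-dose repeats, which the averaged readout prints as negative percent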
Active calls of the source: *; i = inactive; . = no result given.

SMILES	bIAP inhibitor	hIAP block	mIAP act	bIAP act	mIAP inh	hIAP activ	hIAP act confirm
Oc1cccc(/C=N/N=C/c2cccc(O)c2O)c1O	.	-101	0.64	.	36	2*	-57
Cc1cccc(NC(=O)c2cc(-c3cc(C)ccc3O)n[nH]2)c1	.	-104	1.2	.	-16	2*	7
Cc1cnc(C(=O)NNC(=O)c2ccc(Br)cc2)cn1	.	-122	0.86	.	14	2.2*	-38
COc1ccc(N2CCN(C(CNC(=O)C(=O)NCCc3c[nH]c4ccccc34)c3ccco3)CC2)cc1 (centres undefined)	-4	5	0.96	1	4	0.95	.
CCc1ncc(CN2CCCC(C(=O)Nc3ccc(-c4cscn4)cc3)C2)cn1 (centres undefined)	.	-10	0.96	.	4	1.1	.
Cc1cccc(C(=O)OCN2C(=O)c3ccccc3C2=O)c1[N+](=O)[O-]	.	42*	0.97	.	3	0.58	10
NC(=O)NC[C@@H]1CC[C@@H](Cc2ccc(-c3ccccc3)cc2)O1	.	.	1	.	-4	.	.
O=C(NN1C(=O)/C(=C/C=C/c2ccccc2)SC1=S)c1ccncc1	-7	3	0.8	1.1	20	0.97	.
COc1ccc(NC(=O)Nc2cccc3c2O[C@H](CN(C)S(=O)(=O)c2ccc(OC)cc2)[C@@H](C)CN([C@H](C)CO)C3=O)cc1	.	-18	1.1	.	-6	1.2	.
O=C(COC(=O)CNC(=O)c1ccccc1F)Nc1cccnc1Cl	-12	6	0.98	1.1	2	0.94	.
O=C(O)c1ccccc1C(=O)NCCCn1ccnc1	.	-42	1.1	.	-13	1.4	.
O=C(NCc1cc(F)ccc1F)C1CCC(=O)N(C2CCCCCC2)C1 (centres undefined)	.	-18	1	.	-2	1.2	.
Cc1ccc(NS(=O)(=O)c2ccc(-c3cnc(C4CC4)o3)cc2)cc1	.	37*	0.99	.	1	0.63	-5
Cc1nnc(SCC(=O)NCc2cccs2)n1-c1ccccc1	8	-113	0.89	0.9	11	2.1*	15
CC(=O)Nc1ccc(S(=O)(=O)N(C)CCOCc2ccccc2)cc1	-3	38*	0.99	1	0	0.62	-45
CCOC(=O)/C(=N\Nc1ccc(OC)cc1)c1csc(Nc2ccccc2)n1	23	39*	0.9	0.8	10	0.61	-2
COC(=O)N=Nc1c(O)[nH]c2ccc(Br)cc12	.	44*	0.91	.	9	0.56	-37
NC1=NC(=O)/C(=C\c2ccc(-c3ccc(Cl)cc3)o2)S1	.	-37	0.96	.	4	1.4	.
Cc1ccc(S(=O)(=O)NCCC(=O)NNC(=O)COc2ccc(Br)cc2)cc1C	.	-148	1.1	.	-6	2.5*	41
Cc1ccc(NC(=S)NCCSc2ccc(Cl)cc2)c(C)c1	-15	0	2	1.1	-99	1	.
CCOc1ccc(NC(=O)c2cc(=O)[nH]c3ccccc23)cc1	.	7	0.98	.	2	0.93	.
NC1=NN=C(N2N=C(c3ccc(Br)cc3)CC2(O)C(F)(F)F)n2ncnc2C1 (centres undefined)	-8	-162	0.95	1.1	5	2.6*	4
Cc1cc(NC(=O)CSc2nnc(-c3ccc([N+](=O)[O-])cc3)o2)no1	.	35*	1	.	-3	0.65	-61
CC(C)=CCc1c(O)ccc2c1OC(c1ccc(O)c(O)c1)CC2=O (centres undefined)	20	68*	0.68	0.8	32	0.32	26
Cc1ccc(C(=O)NC(C)c2nc3ccccc3n2CC(=O)Nc2c(C)cc(C)cc2C)cc1 (centres undefined)	.	-303	2.7*	.	-168	4*	-54
SMILES	bIAP inhibitor	hIAP block	mIAP act	bIAP act	mIAP inh	hIAP activ	hIAP act confirm
COc1ccccc1C1=NN(C2=NN=C(N)Cc3ncnn32)C(O)(C(F)(F)F)C1 (centres undefined)	-43	-177	0.84	1.4	16	2.8*	45
CC1CCN(S(=O)(=O)c2ccc3c(c2)CCN3C(=O)C2CCC2)CC1	.	18	0.98	.	2	0.82	.
O=C(NC1CCCC1)C(c1cccnc1)N(C(=O)c1csnn1)c1ccccc1Cl (centres undefined)	.	-6	0.98	.	2	1.1	.
CCOC(=O)C1=C(COC(=O)/C=C/c2cccc(OC)c2)NC(=O)NC1C (centres undefined)	.	-7	0.9	.	10	1.1	.
COC(CNC(=O)CNC(=S)N(CCCN1CCOCC1)Cc1cccs1)OC	8	-28	1.2	0.9	-18	1.3	.
COc1ccc(-c2ccc(OC)cc2C(=O)O)cc1	4	36*	0.95	1	5	0.64	15
COc1cc(OC)cc(C(=O)N2CCN(S(=O)(=O)c3ccc(Cl)s3)CC2)c1	.	8	1	.	-1	0.92	.
CC(=O)N/N=C/c1cc(C)n(-c2ccc(Br)cc2)c1C	-16	-14	1.1	1.2	-10	1.1	.
NS(=O)(=O)c1ccc2nc(NC(=O)c3ccc4ncsc4c3)sc2c1	.	36*	1	.	-4	0.64	-19
Cc1cccc(C(=O)NNC(=O)CCCCC(=O)NNC(=O)c2cccc(C)c2)c1	.	-144	1.1	.	-7	2.4*	-4
CCCCOc1ccc(C(=O)NNC(=S)NC(=O)CC)cc1	6	.	.	0.9	.	.	.
CC(=O)Nc1ccc(S(=O)(=O)NNC(=O)C(=O)NNc2ccccn2)cc1	.	-185	0.93	.	7	2.8*	-31
CCOC(=O)c1cnc(SCC(=O)c2ccccc2)nc1N	10	35*	0.96	0.9	4	0.65	-436*
O=C(COc1ccc2ccccc2c1Br)N1CCCCC1	.	36*	0.95	.	5	0.64	-50*
CCN(CC)S(=O)(=O)c1cccc(NC(=O)CC2CCCC2)c1	.	-7	1	.	-2	1.1	.
CCOc1c(C)cc(S(=O)(=O)NCc2ccccn2)c(C)c1C	.	-21	1.1	.	-8	1.2	.
CC(C)(C)c1cn(-c2ccc(F)cc2)c(=S)[nH]1	38	35*	0.97	0.6	3	0.65	3
COc1ccc(NC(=O)/C(C#N)=C\c2cc(C)n(-c3ccc4c(c3)OCO4)c2C)cc1	9	-108	0.86	0.9	14	2.1*	-56
C[C@H]1CN([C@@H](C)CO)C(=O)c2cc(NC(=O)C3CCCCC3)ccc2O[C@H]1CN(C)Cc1ccc(-c2ccccc2)cc1	.	-2	1.1	.	-11	1	.
CCCn1c(/C=C/c2ccccc2)nc2ccccc21	21	-214	0.96	0.8	4	3.1*	37
COc1ccc(OC)c(C(=O)NC(CC(N)=O)c2ccc(NCc3ccccn3)c([N+](=O)[O-])c2)c1 (centres undefined)	.	26	0.98	.	2	0.74	.
Cc1cc(C(=O)NNC(=O)CCCCC(=O)NNC(=O)c2cc(C)[nH]n2)n[nH]1	20	-254	0.73	0.8	27	3.5*	-79
C=CCN1C(=O)C2(NNc3ccccc3O2)c2ccccc21 (centres undefined)	-286	i	1.1	3.9*	-6	6.7*	-93*
Cc1nc(S/C(=C/c2ccc(-c3ccc(Cl)cc3)o2)C(=O)O)n[nH]1	13	-120	0.92	0.9	8	2.2*	-89*
Cc1ccc(-c2cc(C(=O)Nc3cc(C)ccc3C)[nH]n2)c(O)c1	9	-49	0.96	0.9	4	1.5	.
